Reference: the RNAGym collection of RNA variant scans (doi:10.1126/science.aae0568)
This sample holds only a part of the variants without activity.

B1: tRNA (parent)
chain: GUUCCGUUGGCGUAAUGGUAACGCGUCUCCCUCCUAAGGAGAAGACUGCGGGUUCGAGUCCCGUACGGAACG

Variants of: B1
Assay: yeast fitness relative to wild type (ratio to wild type); higher = fitter; tRNA-Arg(CCU), competitive growth, 37 C, YPD
Procedure, shortened: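 A pool of Saccharomyces cerevisiae strains, each with a tRNA-Arg(CCU) gene variant at the native genomic locus, was competed in YPD at 37°C for 24 hours across six parallel replicates. The variants had been chemically synthesised at a 3% per-site mutation rate over 69 sites, and gene amplicons before and after competition were read by 100-nucleotide paired-end sequencing. Darwinian fitness relative to wild type rested on changes in genotype frequencies. Genotypes required ≥ 100 starting reads, and estimates < 0.5 were set to 0.5.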

Variant	yeast fitness
GUUCCGUUCGAGUAAUGGUAACGCGUCUCCCUCCUAAGGCGAAGACUGCGGGUUCGAGUCCCGUACGGAACG	0.671
GUUCCGUUCGCGUAAUGGUAACGCGUCUCCGUCCUAAGGCGAAGACUGCGGGUUCGAGUCCCGUACGGAACG	0.597
GUUCCGUUCGCGUAAUGGUAAGGCGUCUCCCUACUAAGGAGAAGACUGCGGGUUCGAGUCCCGUACGGAACG	0.598
GUUCCGUUCGCGUAAUGGUAACGAGUCUCCCUCCUAAGGAGAAGACUGCGGGUUCGAGUCCGGUACGGAACG	≤ 0.5
GUUCCGUUCGCGUAAUGGUAAGGCGUCUCCCUCCUAAGGAGAAGACUGCGGGUUCGAGUCCAGUACGGAACG	≤ 0.5
GUUCCGUUCGCGUAAUGGUAACGCGUUUCCCUCCUAAGGAGAAGACUGCGGGUUCGAGUCCCGUACGGAACG	0.621
GUUCCGUUCGGGUAAUGGUAACGUGUCUCCUUCCUAAGGAGAAGACUGCGGGUUCGAGGCCCGUACGGACCG	≤ 0.5
GUUCCGUUCGCGUAAUGGUAACGCGUUUCCCUCCUAAGGAGAAGACUGCGGCUUCGAGUCCCGUACGGAACG	≤ 0.5
GUUCCGUUCGCGUAAUGGUAACGCGUCUCGCUCCUAAGGAGAAGAUUGCGGGUUCGAGUCCCGUACGGAACG	0.564
GUUCCGUUCGCGUAAUGGUAACGCGUCUCCCUCCUAAGGAGAAGACUGGAGGUUCGAGUGCCGUGCGGAGCG	≤ 0.5
GUUCCGUUCGCGUAAUGGUAACGCGUCUGCUUCGUAAGGAGGAGACUGCGGGUUCGAGUCCCGUACGGAACG	0.535
GUUCCGUUCGCGUAAUGGUAACGUGGCUCCCUCCUAAGGAGAAGACUGCGGGUUCGAGUCCUGUACGGAACG	≤ 0.5
GUUCCGUUCGCGUAAUGGUAACGCGUCUCCCUCGUAAGGAGAAGACCGUGGGUUCGAGUCCCGUACGGAACG	≤ 0.5
GUUCCGUUCGCGUAAUGGUAACGCGUCUCCCUCCUAAGGAGAAGACUGUGGGUUCGAGUCCCGUUCGGAACG	0.52
GUUCCGUUCGUGUAAUGGUAACGCGUCUCCCUCCUCAGGAGAAGACUGCGGGUUCGAGUCCCGUACGGAACG	≤ 0.5
GUUCCGUUCGCGUAAUGGUAACGCGUCUCCCUACUAAGGAGAAGACUGCGGGUUCGAGUCCCGUACGGACCG	0.826
GUUCCGUUCGCGUAAUGGUAACGCGUCUCCCUCCUAAGGAGAAGACUGCGGGUUAGAGUCCCGUACGGAACG	0.631
GUUCCGUUCGCGUAAUGGUAACGCGUCUCUCUCCUAGGGAGAAGACUGCGGGUUGGAGUCCCGUACGGAACG	≤ 0.5
GUUCCGUUCGCGUAAUGGUAACGCGUCUCUCUCCUAAGGAGAAGACUGCGGGUUCGAGUCCCGUACGGUACG	≤ 0.5
GUUCCGUUCGCGUAAUGGUAACGCGUCUCACUCCUAAGGAGAAGAAUCCGGGUUCGAGUCCCGUACGGACCG	≤ 0.5
GUUCCGUUCGCGUAAUGGUAACGCGUGUGCCUCCUCAGGAGAAGACUGCGGGUUCGAGUCCCGUACGGAACG	≤ 0.5
GUUCCGUUCGCGUAAUGGUAAGGCGUCUCCCUCCUAAGGAGAAGACUGCGGGUUCGAGUCCUGUAAGGAACG	≤ 0.5
GUUCCGUUCGCGUAAUGGUAACGCGUCUCCGUCCUAAGGAGAAGACUGCGGGUUCGAGUCCCGUACGGGACG	≤ 0.5
GUUCCGUUCGCGUAAUGGUAACGCGUCUCCCUCCUAAGGAGAAGAUUGCGGGUUCGAGUCCCGUUCGGUACG	≤ 0.5
GUUCCGUUCGCGUAAUGGUAACGCGUCUCGCUCCUAACGAGAAGACUGCGGGUUCGACUCCCGUAAGGAACG	0.535

Variant	yeast fitness
GUUCCGUUCGCGUAAUGGUAACGCGUCUCUGUCCUAAGGAGAAGACUGCGGGUUCGAGUCCCGUACGGAACG	0.632
GUUCCGUUCGCGUAAUGGUAACGCGUCUGCCUCGUAAGGAGAAGACUGCGGGUUCGAGUCCCGUACGGAACG	≤ 0.5
GUUCCGUUCGCGUAAUGGUAACGCGUCUCCAUCCUAAGGAGAAGACUGCGGGUUCGAGUCCCGUACGGAACG	0.685
GUUCCGUUCGCGUAAUGGUAACGCGUCUACCGCCUAAGGAGAAGACUGCGGGUUCGAGUCCCGUAUGGAACG	≤ 0.5
GUUCCGUUCGCGUAAUGGUAACGCGUAUCUCUGCUAAGGAGAAGACUGCGGGUUCGAGUCCCGUACGGAACG	≤ 0.5
GUUCCGUUCGCGUAAUGGUAACGCGUGUGCCUCCUCAGGAGAAGACUGCGGGUUCGAGUCACGUACGGAACG	≤ 0.5
GUUCCGUUCGCGUAAUGGUAACGCGUCUCCCUCCUAAGGAGAAGACUGAGGGUUCGAGUCCCGUACGGAACG	0.596
GUUCCGUUCGCGUAAUGGUAACGCGUCUCCCUCCUAAGGAGAAGAGUGCGGGUUCGAGUCGCGUCCGGAACG	≤ 0.5
GUUCCGUUCGCGUAAUGGUAACGCGUCUCCCUCGUAAGGAGAAGACUGCGAGUUCGAGUCCCGUACGGAGCG	≤ 0.5
GUUCCGUUCGGGUAAUGGUUACGCGUCUCCUUCCUAACGAGAAGACUGCGGGUUCGAGUCCCGUACGGAACG	≤ 0.5
GUUCCGUUCGCGUAAUGGUAACGCGUCUCACUCCCAAGGAGAAGACUGCGGGUUCGAGUCCCGUACGGAACG	≤ 0.5
GUUCCGUUCGCGUAAUGGUAACGCGUAGCCCUCCUAAGGAGAAGACUGCGGGUUCGAGUCCCGUACGGAACG	≤ 0.5
GUUCCGUUCGCGUAAUGGUAACGUGGCUCCCUCCUAAGGAGAAGACUGCGGGUUCGAGUCCCGUACGGAACG	0.51
GUUCCGUUCGCGUAAUGGUAACGCGUCUCCCUCCUAAGGAGAAGACUGCGGGUUAGAGUCCCGUACGGCACG	≤ 0.5
GUUCCGUUCGCGUAAUGGUAACGUGUCUCGCUCCUAAGGAGAAGACUGCGAGUUCGAGUUCCGUACAGAACG	0.543
GUUCCGUUCGCGUAAUGGUAACGCGUCUCCCUCAUAAGGAGAAGAAUGCGGGUUCAAGUCCCGUACGGAACG	≤ 0.5
GUUCCGUUCGGGUAAUGGUAACGUGUCUCCUUCCUAAGGAGAAGACUGCGGGUUCGAGACCCGUACGGACCG	0.563
GUUCCGUUCGAGUAUUGGUAACGGGUCUCCCUGCUAACGAGAGGACUGCGGGUUCGAGUCGCGUACGGAACG	≤ 0.5
GUUCCGUUCGCGUAAUGGUAACGGGUCUGCCUCCUAAGGAGAAGACUGCGGGUUUGAGUCCCGUACGGAGCG	≤ 0.5
GUUCCGUUCGCGUAAUGGUAACGCGUGUCCCUCCUAAGGAGAAGAUUGCGGGUUCGAGUCCCGUACGGAACG	0.582
GUUCCGUUCGCGUAAUGGUAAGGCGUCUCCCUCCUAAGGAGAAGACUGCGGGUUCGAGUCACAUACGGAACG	≤ 0.5
GUUCCGUUCGCGUAAUGGUAACGCGUUUCCCUCCUAAGGAGAAGACUGCGGGAUCGAGUCCCGUACGGAACG	0.548
GUUCCGUUCGCGUAAUGGUAACGCGUCUCUCUCCUAAGGAGAAGGCUGCGGGUUCGAGUCCCGUACGGAACG	≤ 0.5
GUUCCGUUCGCGUAAUGGUAACGCGUCUCCCUCCUAAGGAGAAGACUGCGGGUUCGAGUCCCGUACGGAGCG	0.615
GUUCCGUUCGCGUAAUGGUAACGCGUCUCCCUUCUAAGGGGAAGACUGCGGGUGCGAGUCCGGUACGGAACG	≤ 0.5

Variant	yeast fitness
GUUCCGUUCGAGUAUUGGUAACGGGUCUCCCUGCUAACGAGAGGACUGCGGGUUCGAGUUCCAUACGGAACG	≤ 0.5
GUUCCGUUCGCGUAAUGGUAACGCGUCUCCAUCCUAAGGAGAAGACUGGGGGUUGGAGUCCCGUACGGACCG	≤ 0.5
GUUCCGUUCGCGUAAUGGUAACGCGUCUUCCUCCUUAGGAGAAGACUGCGGGUUCGAGUCCCGUGCAGAACG	≤ 0.5
GUUCCGUUCGUGUAAUGGUAACGGGUCUCCUUCUUAAGGAGAAGACUGUGGGUUCGAGUCCCGUACGGCACG	≤ 0.5
GUUCCGUUCGCGUAAUGGUAACGCGUGUCCCUCCUAAGGAGAAGACUGCGGCUUCGAGUCCCGUACGGAACG	0.595
GUUCCGUUCGCGUAAUGGUAACGUGUCUCGCUCCUAAGGAGAAGACUGCGGAUUCGAGUCUCGUACGGAACG	≤ 0.5
GUUCCGUUCGCGUAAUGGUAACGCGUUUCCCUGCUAGGGAGAAGACUGCGGGUUCGAGUCCCGUAUGGAACG	≤ 0.5
GUUCCGUUCGCGUAAUGGUAACGCGUCUUACUCCUAAGGAGAAGAGUGCGGGUUCGAGUCCCGUACGGAACG	≤ 0.5
GUUCCGUUCGCGUAAUGGUAACGCGUCUCCCUCCUAAGGAGAAGACUGUGGGUUCGGGUCCCGUACGGAACG	0.615
GUUCCGUUCGCGUAAUGGUAACGCGUUUCCCUGCUAAGGAGAAGACUGCGGGUUCGAGUCCCGUACGGAACG	≤ 0.5
GUUCCGUUCGCGUAAUGGUAACGCGUCUCUCUCCUAAGGAGAAGACUCCGGGUUCGAGUCCCGUACGGAACG	≤ 0.5
GUUCCGUUCGAGUAAUGGUAACGCGUCUCCCUAAUACGGAGAGGACUGCGGGUUCGAGUCCCGUACGGAACG	≤ 0.5
GUUCCGUUCGCGUAAUGGUAACGUGGCUCCCUCCUAAGGAGAAGACUGCGGGUUCGAGUCGCGUACGGAACG	0.504
GUUCCGUUCGCGUAAUGGUAACGCGUCUCCCUCUUAAGGAGAUGACUGCGGGUUAGCGUCCCGUACGGAACG	≤ 0.5
GUUCCGUUCGCGUAAUGGUAACGUGGCUCCCUCCUAAGGAGAAGACUGCGGGUUCGAGUCCCGUACGUAACG	≤ 0.5
GUUCCGUUCGCGUAAUGGUAACGCGUUUCCCUCCUAAGGAGUAGACUGCGGGUUGGAGUCCCGUACGGAACG	≤ 0.5
GUUCCGUUCGCGUAAUGGUAACGCGUCUCGCUCCUUAGGAGAAGAAUGCGGGUUCGAGUCCCGUACGGAACG	0.532
GUUCCGUUCGCGUAAUGGUAACGCGUCUCCGUCCUAAGGAGAAGACUGCGGGUACGAGUCCCGUACCGUACG	≤ 0.5
GUUCCGUUCGCGUAAUGGUAACGCGUCUACCUCUUAAGGAGAAGACUGCGGGUUCGAGUCCCGUACGGAACG	≤ 0.5
GUUCCGUUCGCGUAAUGGUAACGCGUCUCUCUCCUAAGGAGAAGACUGCGGGCUCGAGUCCCGUACGGAACG	≤ 0.5
GUUCCGUUCGUGUAAUGGUAACGCGUCUCCAUCCUAAGGCGAUGACUGCGGGUUCGAGUCCCGUGGGGAACG	≤ 0.5
GUUCCGUUCGAGUAAUGGUAACGCGUCUCCCUCCUAAGGAGAAGACGGCGGGUUCGAGACCCGUACGGAACG	≤ 0.5
GUUCCGUUCGCGUAAUGGUAACGCGUCUCCCUCCUAAGGAGAAGAAUGCGGGUUCGAGUCCCGUACGGAACG	0.893
GUUCCGUUCGGCUAAUGGUAACGCGUCCCCCUCCUAAGGAGAAGACUGCGGGUUCGAGUCUCGUACGGAACG	0.747
GUUCCGUUCGCGUAAUGGUAACGGGUCUCUCUCCUAAGGAGAAGACUGCGGGUUCGAGUCCCGUACGGAACG	≤ 0.5
